Results from ChEMBL document CHEMBL3616436, “Synthesis, cytotoxicity and antimicrobial activity of thiourea derivatives incorporating 3-(trifluoromethyl)phenyl moiety” (Eur J Med Chem, 2015).
pEC50: −log10 of the molar value. Calls of active or inactive are those of the source. The calls are words filed in the database; no cut-off is given here.

What was measured:
[1] = Cytotoxicity against human MT4 cells; assay type: cell-based
Candida parapsilosis = experiment: Antimicrobial activity against Candida parapsilosis ATCC 22019 after 24 hrs by twofold serial microdilution method; assay type: functional, organism-based
Pseudomonas aeruginosa [2] = experiment: Antimicrobial activity against Pseudomonas aeruginosa NCTC 6749 after 18 hrs by twofold serial microdilution method; assay type: functional, organism-based
[3] = Cytotoxicity against African green monkey Vero 76 cells assessed as cell viability after 48 to 96 hrs by crystal violet staining; assay type: cell-based; details: chlorocebus sabaeus
Coxsackievirus B5 = experiment: Antiviral activity against Human coxsackievirus B5 ATCC VR-29 infected in African green monkey Vero 76 cells assessed as reduction of virus-plaque formation after 3 days by crystal violet staining; assay type: functional, organism-based; details: Enterovirus B, ATCC VR-29, Vero, 72 h
How it was run: (§1)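 Plaque reduction: Vero-76 at 2x10^5 cells/well grown to confluent monolayers, infected 2 h at 50–100 PFU/well; after removing unadsorbed virus, overlay of D-MEM, 1% inactivated FBS, 0.75% methylcellulose with or without serial compound dilutions; 3 days at 37°C, fixed and stained with crystal violet in 50% ethanol, plaques counted; EC50 by linear regression.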

Escherichia coli [4] = experiment: Antimicrobial activity against Escherichia coli NCTC 8196 after 18 hrs by twofold serial microdilution method; assay type: functional, organism-based
Poliovirus 1 = experiment: Antiviral activity against Poliovirus type 1 ATCC VR-1562 infected in African green monkey Vero 76 cells assessed as reduction of virus-plaque formation after 2 days by crystal violet staining; assay type: functional, organism-based; details: Enterovirus C, ATCC VR-1562, Vero, 48 h
Vaccinia virus = experiment: Antiviral activity against Human Vaccinia virus ATCC VR-1549 infected in African green monkey Vero 76 cells assessed as reduction of virus-plaque formation after 3 days by crystal violet staining; assay type: functional, organism-based; details: Orthopoxvirus vaccinia, ATCC VR-1549, Vero, 72 h
[5] = Cytotoxicity against bovine MDBK cells assessed as cell viability after 48 to 96 hrs by MTT assay; assay type: cell-based, Bos taurus; details: cattle
Human alphaherpesvirus 1 = experiment: Antiviral activity against Human herpesvirus 1 KOS ATCC VR-1493 infected in African green monkey Vero 76 cells assessed as reduction of virus-plaque formation after 3 days by crystal violet staining; assay type: functional, organism-based; details: Human alphaherpesvirus 1, KOS ATCC VR1493, Vero, 72 h; how it was run: as §1
Candida albicans [6] = experiment: Antimicrobial activity against Candida albicans ATCC 90028 after 24 hrs by twofold serial microdilution method; assay type: functional, organism-based
Pseudomonas aeruginosa [7] = experiment: Antimicrobial activity against Pseudomonas aeruginosa ATCC 27863 after 18 hrs by twofold serial microdilution method; assay type: functional, organism-based
[8] = test system: Human immunodeficiency virus 1; experiment: Antiviral activity against HIV1 3B infected in human MT4 cells assessed as protection against virus-induced cytopathogenicity by MTT assay; assay type: functional, organism-based; details: Human immunodeficiency virus 1, 3B
Pseudomonas aeruginosa [9] = experiment: Antimicrobial activity against Pseudomonas aeruginosa ATCC 15442 after 18 hrs by twofold serial microdilution method; assay type: functional, organism-based
Escherichia coli [10] = experiment: Antimicrobial activity against Escherichia coli ATCC 10538 after 18 hrs by twofold serial microdilution method; assay type: functional, organism-based
Yellow fever virus = experiment: Antiviral activity against Yellow fever virus 17D infected in BHK cells assessed as protection against virus-induced cytopathogenicity after 3 to 4 days by MTT assay; assay type: functional, cell-based
Candida albicans [11] = experiment: Antimicrobial activity against Candida albicans ATCC 10231 after 24 hrs by twofold serial microdilution method; assay type: functional, organism-based
[12] = Cytotoxicity against BHK cells assessed as cell viability after 48 to 96 hrs by MTT assay; assay type: cell-based, Mesocricetus auratus; details: hamster
[13] = test system: Bordetella bronchiseptica; experiment: Antimicrobial activity against Bordetella bronchiseptica ATCC 4617 after 18 hrs by twofold serial microdilution method; assay type: functional, organism-based
[14] = test system: Vesicular stomatitis virus; experiment: Antiviral activity against Vesicular stomatitis virus ATCC VR 1540 infected in African green monkey Vero 76 cells assessed as reduction of virus-plaque formation after 2 days by crystal violet staining; assay type: functional, organism-based; details: ATCC VR 1540, Vero, 48 h
[15] = test system: Mammalian orthoreovirus 1; experiment: Antiviral activity against Reovirus type-1 ATCC VR-214 infected in BHK cells assessed as protection against virus-induced cytopathogenicity after 3 to 4 days by MTT assay; assay type: functional, cell-based; details: Mammalian orthoreovirus 1, ATCC VR-214, BHK
How it was run: (§2)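 Cells seeded in 96-well plates (BHK 5x10^4, MDBK 3x10^4 cells/well), grown overnight to confluence, infected at m.o.i. 0.01 (BHK for Reo-1, MDBK for BVDV); serial compound dilutions in maintenance medium with 0.5% inactivated FBS added after 1 h; viability by MTT after 3–4 days at 37°C; EC50 for 50% protection by linear regression.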

Escherichia coli [16] = experiment: Antimicrobial activity against Escherichia coli ATCC 25922 after 18 hrs by twofold serial microdilution method; assay type: functional, organism-based
[17] = Antiviral activity against Bovine viral diarrhea virus 1-NADL ATCC VR-534 infected in MDBK cells assessed as protection against virus-induced cytopathogenicity after 3 to 4 days by MTT assay; assay type: functional, cell-based; details: Bovine viral diarrhea virus isolates and strains, ATCC VR-534, MDBK; how it was run: as §2

With `FC(F)(F)c1cccc(NC(S)=NCCN2CCOCC2)c1` the CC50 [1] was > 100 µM, the Activity (Candida parapsilosis) was “inactive” and the Activity (Pseudomonas aeruginosa [2]) was “inactive”. For the same compound, the CC50 [3] was > 100 µM, the pEC50 (Coxsackievirus B5) was < 4.00 and the Activity (Escherichia coli [4]) was “inactive”. The pEC50 (Poliovirus 1) was < 4.00, the pEC50 (Vaccinia virus) was < 4.00 and the CC50 [5] was > 100 µM. The pEC50 (Human alphaherpesvirus 1) was < 4.00, the Activity (Candida albicans [6]) was “inactive” and the Activity (Pseudomonas aeruginosa [7]) was “inactive”. The pEC50 [8] was < 4.00, the Activity (Pseudomonas aeruginosa [9]) was “inactive” and the Activity (Escherichia coli [10]) was “inactive”. For the same compound, the pEC50 (Yellow fever virus) was < 4.00, the Activity (Candida albicans [11]) was “inactive” and the CC50 [12] was > 100 µM. The Activity [13] was “inactive”, the pEC50 [14] was < 4.00 and the pEC50 [15] was < 4.00. The Activity (Escherichia coli [16]) was “inactive” and the pEC50 [17] was < 4.00.

For `CC(=O)NC(=S)Nc1cccc(C(F)(F)F)c1`, the CC50 [1] was > 100 µM, the Activity (Candida parapsilosis) was “inactive” and the Activity (Pseudomonas aeruginosa [2]) was “inactive”. For the same compound, the CC50 [3] was > 100 µM, the pEC50 (Coxsackievirus B5) was < 4.00 and the Activity (Escherichia coli [4]) was “inactive”. The pEC50 (Poliovirus 1) was < 4.00, the pEC50 (Vaccinia virus) was < 4.00 and the CC50 [5] was > 100 µM. The pEC50 (Human alphaherpesvirus 1) was < 4.00, the Activity (Candida albicans [6]) was “inactive” and the Activity (Pseudomonas aeruginosa [7]) was “inactive”. For the same compound, the pEC50 [8] was < 4.00, the Activity (Pseudomonas aeruginosa [9]) was “inactive” and the Activity (Escherichia coli [10]) was “inactive”. For the same compound, the pEC50 (Yellow fever virus) was < 4.00, the Activity (Candida albicans [11]) was “inactive” and the CC50 [12] was > 100 µM. The Activity [13] was “inactive”, the pEC50 [14] was < 4.00 and the pEC50 [15] was < 4.00. For the same compound, the Activity (Escherichia coli [16]) was “inactive” and the pEC50 [17] was < 4.00.

In the case of `CC[C@H]1CC[C@H](c2ccc(NC(=S)Nc3cccc(C(F)(F)F)c3)cc2)CC1`, the CC50 [1] was 39 µM, the Activity (Candida parapsilosis) was “inactive” and the Activity (Pseudomonas aeruginosa [2]) was “inactive”. The CC50 [3] was 10 µM, the pEC50 (Coxsackievirus B5) was < 5.00 and the Activity (Escherichia coli [4]) was “inactive”. For the same compound, the pEC50 (Poliovirus 1) was < 5.00, the pEC50 (Vaccinia virus) was < 5.00 and the CC50 [5] was 9 µM. The pEC50 (Human alphaherpesvirus 1) was < 5.00, the Activity (Candida albicans [6]) was “inactive” and the Activity (Pseudomonas aeruginosa [7]) was “inactive”. For the same compound, the pEC50 [8] was < 4.41, the Activity (Pseudomonas aeruginosa [9]) was “inactive” and the Activity (Escherichia coli [10]) was “inactive”. The pEC50 (Yellow fever virus) was < 5.00, the Activity (Candida albicans [11]) was “inactive” and the CC50 [12] was 10 µM. For the same compound, the Activity [13] was “inactive”, the pEC50 [14] was < 5.00 and the pEC50 [15] was < 5.00. The Activity (Escherichia coli [16]) was “inactive” and the pEC50 [17] was < 5.05.
